Structures are written as SMILES.

The test has as its system A549. In words: Anticancer activity against human A549 cells at 1 nM after 12 hrs. Format: functional. Conditions: A549, 12 h. A digest of the protocol:
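A-549 cells seeded at 10,000 cells/well in 96-well plates, recovered overnight in 5% CO2, then exposed 12 h to compound at 1 nM/ml (in 1% DMSO in PBS). MTT added from a 5 mg/ml PBS stock, 5 h at 37 °C, medium removed, formazan dissolved in DMSO for 5 min at 37 °C. Growth inhibition read at 550 nm; duplicate runs.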
`Cc1cc(=O)n2nc3c(C#N)c(C(F)(F)F)cc(-c4ccccc4)c3c2[nH]1` had an inhibition at 0.001 µM of 0.44%.
Molecule `Cc1cc(-c2ccccc2)nc2c3c(C(F)(F)F)cc(-c4ccccc4)c(C#N)c3nn12` yielded an inhibition at 0.001 µM of 13.3%.
Take `Cc1cc(C)n2nc3c(C#N)c(-c4ccccc4)cc(C(F)(F)F)c3c2n1`: the inhibition at 0.001 µM stood at 3.74%.
In turn, `N#Cc1c(C(F)(F)F)cc(-c2ccccc2)c2c1nn1c(-c3ccccc3)cc(-c3ccccc3)nc21` registered an inhibition at 0.001 µM of 5.96%.
For `Cc1ccc(-c2cc(C(F)(F)F)n3nc4c(C#N)c(C(F)(F)F)cc(-c5ccccc5)c4c3n2)cc1`, at 0.001 µM the inhibition was 6.77%.
Molecule `N#Cc1c(C(F)(F)F)cc(-c2ccccc2)c2c1nn1c(C(F)(F)F)cc(C(F)(F)F)nc21` had an inhibition at 0.001 µM of 10.2%.
`CCOC(=O)c1cnc2c3c(-c4ccccc4)cc(C(F)(F)F)c(C#N)c3nn2c1N` returned an inhibition at 0.001 µM of 11%.
In turn, `N#Cc1c(-c2ccccc2)cc(C(F)(F)F)c2c1nn1c(C(F)(F)F)cc(C(F)(F)F)nc21` came in with an inhibition at 0.001 µM of 4.54%.
Molecule `Cc1cc(-c2ccccc2)n2nc3c(C#N)c(C(F)(F)F)cc(-c4ccccc4)c3c2n1` displayed an inhibition at 0.001 µM of 4.8%.
The molecule `N#Cc1c(-c2ccccc2)cc(C(F)(F)F)c2c1nn1c(C(F)(F)F)cc(-c3ccccc3)nc21` returned an inhibition at 0.001 µM of 16.2%.
`N#Cc1c(C(F)(F)F)cc(-c2ccccc2)c2c1nn1c(C(F)(F)F)cc(-c3ccccc3)nc21` gave an inhibition at 0.001 µM of 8.9%.
`CCOC(=O)c1cnc2c3c(-c4ccccc4)cc(C(F)(F)F)c(C#N)c3nn2c1O` returned an inhibition at 0.001 µM of 8.24%.
`CCOC(=O)c1cnc2c3c(C(F)(F)F)cc(-c4ccccc4)c(C#N)c3nn2c1N`: the inhibition at 0.001 µM worked out at 10.7%.
Consider `Cc1cc(C(F)(F)F)n2nc3c(C#N)c(C(F)(F)F)cc(-c4ccccc4)c3c2n1`, for which 0.001 µM produced 6.44% inhibition.
As to `COc1cc([C@@H]2c3cc4c(cc3[C@@H](O[C@@H]3O[C@@H]5CO[C@@H](C)O[C@H]5[C@H](O)[C@H]3O)[C@H]3COC(=O)[C@H]23)OCO4)cc(OC)c1O` [ETOPOSIDE], the inhibition at 0.001 µM was determined as 1.15%.

For the origin of these results see ChEMBL document CHEMBL1139931, “Synthesis and structure-activity relationships of novel pyrimido[1,2-b]indazoles as potential anticancer agents against A-549 cell lines” (2007).
